Assay results: PMC9260854 (Biochemistry, 2022)
Changes are numbered by the printed parent chain.

What was measured:
SULT2B1b, S347D, W98A = biological target: T1, SULT2B1b, S347D, W98A (Homo sapiens, UniProt O00204, S347D/W98A); experiment: Initial-rate parameters, direct-contact mutant W98A
T1 sequence (O00204 1-365 W98A/S347D): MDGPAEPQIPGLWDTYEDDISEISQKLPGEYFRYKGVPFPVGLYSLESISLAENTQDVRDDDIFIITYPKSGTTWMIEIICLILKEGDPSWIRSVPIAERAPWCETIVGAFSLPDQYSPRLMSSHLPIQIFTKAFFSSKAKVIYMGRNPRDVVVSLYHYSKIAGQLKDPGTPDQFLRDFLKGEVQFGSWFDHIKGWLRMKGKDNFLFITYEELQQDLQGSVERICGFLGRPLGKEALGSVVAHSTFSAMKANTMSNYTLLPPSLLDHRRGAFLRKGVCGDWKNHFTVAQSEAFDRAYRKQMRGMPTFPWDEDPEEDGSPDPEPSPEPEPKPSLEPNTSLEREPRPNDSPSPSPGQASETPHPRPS

SULT2B1b S347D [1] = biological target: T2, SULT2B1b S347D (Homo sapiens, UniProt O00204, S347D); experiment: Equilibrium binding via intrinsic fluorescence; conditions: for Kd: Kd Quc
T2 sequence (O00204 1-365 S347D): T1 sequence (O00204 1-365 W98A/S347D) with A98W
Procedure, shortened: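 Intrinsic fluorescence titrations of purified His/GST/MBP-tag-cleaved enzyme, excitation 290 nm, in KPO4 (50 mM), pH 7.5, 25 ± 2 °C. […] Triplicate averaged data were fit to a single-site-per-monomer model.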

SULT2B1b S347D [2] = biological target: T2, SULT2B1b S347D; experiment: Initial-rate 1-HP sulfonation
[3] = biological target: T3, native non-tagged SULT2B1b (Homo sapiens, UniProt O00204); experiment: Initial-rate 1-HP sulfonation inhibition, native; type: biochemical; conditions: native enzyme
T3 sequence (O00204 1-365): T1 sequence (O00204 1-365 W98A/S347D) with A98W, D347S

[4] = biological target: T4, SULT2B1b C81S, C225S, C278S, S347D (Homo sapiens, UniProt O00204, C225S/C278S/C81S/S347D); experiment: Initial-rate parameters, non DTNB-reactive scaffold; type: biochemical
T4 sequence (O00204 1-365 C81S/C225S/C278S/S347D): T1 sequence (O00204 1-365 W98A/S347D) with C81S, A98W, C225S, C278S

## O=c1c(O)c(-c2ccc(O)c(O)c2)oc2cc(O)cc(O)c12 [quercetin]
SULT2B1b, S347D, W98A
  Ki: 5.3 µM
SULT2B1b S347D [1]; enzyme form E (no PAP)
  Kd: 5.3 µM
SULT2B1b S347D [1]; enzyme form E•PAP (PAP 30 μM)
  Kd: 0.35 µM
SULT2B1b S347D [1]; saturation with PAPS
  increase of quercetin affinity: 15 fold
SULT2B1b S347D [2]; affinity less for SULT2B1b than SULT1A1
  quercetin affinity, SULT2B1b relative to SULT1A1: ~ 68 fold
SULT2B1b S347D [2]; at saturation
  slowing of turnover at saturating quercetin: ~ 13 fold
SULT2B1b S347D [2]; saturating PAPS and 1-HP, tag-cleaved enzyme
  α (fraction of enzyme turnover at saturating inhibitor), quercetin: 0.08 ± 0.01
SULT2B1b S347D [2]; saturating quercetin
  turnover at saturating quercetin: 0.20 ± 0.02 s⁻¹
[3]
  α WT (quercetin): 0.08 ± 0.01
[4]
  Ki: 0.3 µM
